6 compounds from ChEMBL document CHEMBL1127839, “In vitro photoinduced cytotoxicity and DNA binding properties of psoralen and coumarin conjugates of netropsin analogues: DNA sequence-directed alkylation and cross-link formation” (J Med Chem, 1994) can be followed below.

Test system in the first data set: not listed separately
The data set can be described thus: Dose to produce photoinduced DNA cross-link formation on isolated DNA.
Conditions: not given
`CN(C)CCNC(=O)c1nc(NC(=O)c2nc(NC(=O)CCCCOc3c4occc4cc4ccc(=O)oc34)cn2C)cn1C` showed an XL50 of 1.6 µM.

With `COc1c2occc2cc2ccc(=O)oc12` [METHOXSALEN], the XL50 turned out to be 18 µM.

On to `CN(C)CCNC(=O)c1cc(NC(=O)c2cc(NC(=O)CCCCOc3c4occc4cc4ccc(=O)oc34)cn2C)cn1C`, for which the XL50 is 0.005 µM.

Test system in the next data set: not listed separately
The data set can be described thus: Dose to produce […] on isolated DNA; no DNA cross-links.
Conditions: not given
In the case of `CN(C)CCNC(=O)c1cc(NC(=O)c2cc(NC(=O)CCCCOc3ccc4ccc(=O)oc4c3)cn2C)cn1C`, the XL50 entry is “No DNA crosslinks”.

As for `CN(C)CCNC(=O)c1nc(NC(=O)c2nc(NC(=O)CCCCOc3ccc4ccc(=O)oc4c3)cn2C)cn1C`, the XL50 result was “No DNA crosslinks”.

The next data set concerns Nucleic Acid. The data set can be described thus: Apparent binding constant was determined by ethidium displacement assay in calf thymus. It is filed as nucleic-acid assay. The conditions noted are these: Bos taurus.
As for `CN(C)CCNC(=O)c1nc(NC(=O)c2nc(NC(=O)CCCCOc3c4occc4cc4ccc(=O)oc34)cn2C)cn1C`, the Binding constant amounted to 40000 M⁻¹.

`CN(C)CCNC(=O)c1cc(NC(=O)c2cc(NC(=O)CCCCOc3ccc4ccc(=O)oc4c3)cn2C)cn1C`: the Binding constant turned out to be 170000 M⁻¹.

On to `COc1c2occc2cc2ccc(=O)oc12` [METHOXSALEN], for which the Binding constant was 48000 M⁻¹.

`CN(C)CCNC(=O)c1cc(NC(=O)c2cc(NC(=O)CCCCOc3c4occc4cc4ccc(=O)oc34)cn2C)cn1C`: the Binding constant came to 550000 M⁻¹.

As for `Cn1cc(NC(=O)c2cc(NC(=O)c3cc(NC=O)cn3C)cn2C)cc1C(=O)NCCC(=N)N`, the Binding constant turned out to be 770000 M⁻¹.

For `CN(C)CCNC(=O)c1nc(NC(=O)c2nc(NC(=O)CCCCOc3ccc4ccc(=O)oc4c3)cn2C)cn1C`, the Binding constant was 100000 M⁻¹.

The next data set relates to Panel leukemia (Carcinoma cell lines). Kind of data set: In vitro photocytotoxicity is evaluated against human chronic myeloid leukemia cells grown in culture irradiated at 366 nM. It is filed as functional, cell-based. The conditions noted are these: light or radiation study. The method in brief: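 K562 cells in RPMI 1640 with 10% FCS and 2 mM glutamine were exposed to drug at 0.01-100 μM final for 1 h at 37 °C in the dark. They were washed, then irradiated in PBS for 2 min at 366 nm (420 μW/cm², 5 cm, no filters). Cells were plated at 8 wells per sample and grown 4-5 days in the dark. Readout was MTT at 550 nm; IC50 was taken from the dose-response curve.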
In the case of `CN(C)CCNC(=O)c1nc(NC(=O)c2nc(NC(=O)CCCCOc3c4occc4cc4ccc(=O)oc34)cn2C)cn1C`, inhibition was half-maximal at 4.5 µM (IC50).

Consider `CN(C)CCNC(=O)c1cc(NC(=O)c2cc(NC(=O)CCCCOc3ccc4ccc(=O)oc4c3)cn2C)cn1C`, for which the half-inhibitory concentration (IC50) (as a rule, the concentration that inhibits the measured activity by half) is 75 µM.

`COc1c2occc2cc2ccc(=O)oc12` [METHOXSALEN] gave an IC50 of 100 µM. The IC50 values of the last two compounds are within 1.5-fold of each other.

With `CN(C)CCNC(=O)c1cc(NC(=O)c2cc(NC(=O)CCCCOc3c4occc4cc4ccc(=O)oc34)cn2C)cn1C`, 0.3 µM corresponded to half-maximal inhibition (IC50).

As to `CN(C)CCNC(=O)c1nc(NC(=O)c2nc(NC(=O)CCCCOc3ccc4ccc(=O)oc4c3)cn2C)cn1C`, the IC50 came out at 40 µM. This IC50 lies about 130-fold higher than the previous one.

The next data set has the same test system. Kind of data set: In vitro photocytotoxicity is evaluated against human chronic myeloid leukemia cells grown in culture under the dark conditions. The data set is classed as functional, cell-based.
Conditions: not given
The method in brief: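 Human chronic myeloid leukemia K562 cells were given a 1 h drug exposure (0.01-100 μM final, from DMSO stocks) at 37 °C in the dark, then washed, with no UV irradiation. Cells were cultured 4-5 days in the dark in 96-well plates, 8 wells per sample. MTT was added for 5 h and formazan dissolved in DMSO was read at 550 nm. IC50 was taken from the dose-response curve.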
The compound `CN(C)CCNC(=O)c1nc(NC(=O)c2nc(NC(=O)CCCCOc3c4occc4cc4ccc(=O)oc34)cn2C)cn1C` gave an IC50 of 55 µM.

Turning to `CN(C)CCNC(=O)c1cc(NC(=O)c2cc(NC(=O)CCCCOc3ccc4ccc(=O)oc4c3)cn2C)cn1C`, the IC50 is over 100 µM.

For `COc1c2occc2cc2ccc(=O)oc12` [METHOXSALEN], the concentration for half-maximal inhibition (IC50) is over 100 µM.

Take `CN(C)CCNC(=O)c1cc(NC(=O)c2cc(NC(=O)CCCCOc3c4occc4cc4ccc(=O)oc34)cn2C)cn1C`: the IC50 was over 100 µM.

Take `CN(C)CCNC(=O)c1nc(NC(=O)c2nc(NC(=O)CCCCOc3ccc4ccc(=O)oc4c3)cn2C)cn1C`: the IC50 was over 100 µM.

The next data set concerns Nucleic Acid. Kind of data set: Apparent binding constant was determined by ethidium displacement assay in pol (dA-dT). The data set is classed as nucleic-acid assay.
Conditions: not given
For `CN(C)CCNC(=O)c1nc(NC(=O)c2nc(NC(=O)CCCCOc3c4occc4cc4ccc(=O)oc34)cn2C)cn1C`, the Binding constant was determined as 90000 M⁻¹.

For `CN(C)CCNC(=O)c1cc(NC(=O)c2cc(NC(=O)CCCCOc3ccc4ccc(=O)oc4c3)cn2C)cn1C`, the Binding constant came to 3.5e+06 M⁻¹.

In the case of `COc1c2occc2cc2ccc(=O)oc12` [METHOXSALEN], the Binding constant worked out at 17000 M⁻¹.

As for `CN(C)CCNC(=O)c1cc(NC(=O)c2cc(NC(=O)CCCCOc3c4occc4cc4ccc(=O)oc34)cn2C)cn1C`, the Binding constant turned out to be 290000 M⁻¹.

For `Cn1cc(NC(=O)c2cc(NC(=O)c3cc(NC=O)cn3C)cn2C)cc1C(=O)NCCC(=N)N`, the Binding constant amounted to 3.48e+07 M⁻¹.

In the case of `CN(C)CCNC(=O)c1nc(NC(=O)c2nc(NC(=O)CCCCOc3ccc4ccc(=O)oc4c3)cn2C)cn1C`, the Binding constant is 110000 M⁻¹.

A further data set has as its system Nucleic Acid. The data set can be described thus: Apparent binding constant was determined by ethidium displacement assay in coliphage T4 DNA. The data set is classed as nucleic-acid assay.
Conditions: not given
In the case of `CN(C)CCNC(=O)c1nc(NC(=O)c2nc(NC(=O)CCCCOc3c4occc4cc4ccc(=O)oc34)cn2C)cn1C`, the Binding constant is 270000 M⁻¹.

With `CN(C)CCNC(=O)c1cc(NC(=O)c2cc(NC(=O)CCCCOc3ccc4ccc(=O)oc4c3)cn2C)cn1C`, the Binding constant is 120000 M⁻¹.

For `COc1c2occc2cc2ccc(=O)oc12` [METHOXSALEN], the Binding constant is 14000 M⁻¹.

On to `CN(C)CCNC(=O)c1cc(NC(=O)c2cc(NC(=O)CCCCOc3c4occc4cc4ccc(=O)oc34)cn2C)cn1C`, for which the Binding constant worked out at 660000 M⁻¹.

Regarding `Cn1cc(NC(=O)c2cc(NC(=O)c3cc(NC=O)cn3C)cn2C)cc1C(=O)NCCC(=N)N`, the Binding constant worked out at 650000 M⁻¹.

For the compound `CN(C)CCNC(=O)c1nc(NC(=O)c2nc(NC(=O)CCCCOc3ccc4ccc(=O)oc4c3)cn2C)cn1C`, the Binding constant is 100000 M⁻¹.

The subject of the next data set is Nucleic Acid. The data set can be described thus: Apparent binding constant was determined by ethidium displacement assay in poly (dG-dC). The data set is classed as nucleic-acid assay.
Conditions: not given
Take `CN(C)CCNC(=O)c1nc(NC(=O)c2nc(NC(=O)CCCCOc3c4occc4cc4ccc(=O)oc34)cn2C)cn1C`: the Binding constant is 210000 M⁻¹.

In the case of `CN(C)CCNC(=O)c1cc(NC(=O)c2cc(NC(=O)CCCCOc3ccc4ccc(=O)oc4c3)cn2C)cn1C`, the Binding constant turned out to be 110000 M⁻¹.

Consider `COc1c2occc2cc2ccc(=O)oc12` [METHOXSALEN], for which the Binding constant worked out at 25000 M⁻¹.

For `CN(C)CCNC(=O)c1cc(NC(=O)c2cc(NC(=O)CCCCOc3c4occc4cc4ccc(=O)oc34)cn2C)cn1C`, the Binding constant amounted to 90000 M⁻¹.

For the compound `Cn1cc(NC(=O)c2cc(NC(=O)c3cc(NC=O)cn3C)cn2C)cc1C(=O)NCCC(=N)N`, the Binding constant stood at 200000 M⁻¹.

For the compound `CN(C)CCNC(=O)c1nc(NC(=O)c2nc(NC(=O)CCCCOc3ccc4ccc(=O)oc4c3)cn2C)cn1C`, the Binding constant was found to be 140000 M⁻¹.
